The subject of assay [1] is Escherichia coli. Description: Antibacterial activity against Escherichia coli ATCC 25922 measured after overnight incubation by microplate dilution assay. The assay is classed as functional.
In assay [2] the test system is Escherichia coli. As to the kind of experiment: Antibacterial activity against Escherichia coli measured after 5 to 6 hrs by microdilution titre technique. The class given is functional.
Assay [3] concerns Bacillus thuringiensis. As to the kind of experiment: Antibacterial activity against Bacillus thuringiensis measured after 5 to 6 hrs by microdilution titre technique. The class given is functional. A general note: Broth dilution looks for growth in wells or tubes with falling amounts of substance.
Assay [4] deals with Bacillus subtilis. As to the kind of experiment: Antibacterial activity against Bacillus subtilis ATCC 6051 by microdilution assay. The class given is functional. In a few lines: (§1)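 Turbidimetric broth microdilution. Log-phase cells were washed and resuspended in broth (LB at 37 °C for B. subtilis and S. aureus; oat bran broth at 28 °C for S. scabies) and seeded at 1 × 10⁵ CFU/mL. Twofold serial dilutions were made with DMSO ≤1% (v/v). A620 was read, then plates were incubated with vigorous shaking. MIC was the lowest concentration with no apparent growth versus vehicle-only medium without cells. Run in triplicate.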

Assay [5] deals with Staphylococcus aureus. Description: Antibacterial activity against Staphylococcus aureus ATCC 25923 by microdilution assay. The assay is classed as functional. In short, it runs like this: as §1
In assay [6] the test system is Streptomyces scabiei. As to the kind of experiment: Antibacterial activity against Streptomyces scabiei CGMCC4.7610246 by microdilution assay. The class given is functional. In a few lines:
as §1

Assay [7] deals with Staphylococcus aureus. Description: Antibacterial activity against methicillin-resistant Staphylococcus aureus by microdilution assay. The class given is functional. In a few lines:
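Log-phase cells seeded at 1 × 10⁵ CFU/mL. Twofold serial dilutions made in broth with DMSO cosolvent, at most 1% v/v. Turbidity read at 620 nm before and after incubation with vigorous shaking. MIC is the lowest concentration with no apparent growth versus the medium-plus-vehicle control. Run in triplicate.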

In assay [8] the test system is Pseudomonas aeruginosa. Description: Antibacterial activity against Pseudomonas aeruginosa at 100 uM measured after 5 to 6 hrs by microdilution assay. The assay is classed as functional, organism-based.
Assay [9] concerns Escherichia coli. Description: Antibacterial activity against Escherichia coli at 100 uM measured after 5 to 6 hrs by microdilution assay. The class given is functional, organism-based.
The test system of assay [10] is Pseudomonas aeruginosa. Description: Antibacterial activity against multi-drug resistant Pseudomonas aeruginosa at 100 uM measured after 5 to 6 hrs by microdilution assay. The assay is classed as functional, organism-based. In a few lines:
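Log-phase cells seeded at 1 × 10⁵ CFU/mL. Single-dose screen at 100 μM, with DMSO cosolvent at most 1% v/v. Growth measured turbidimetrically at 620 nm, before and after incubation with vigorous shaking.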

In brackets after ≈: the same amount, converted by molar mass. Activity calls are given as the source filed them. No cut-off for these calls is given here. Where only a bound is given, the exact number is not on record here.

Usually MIC stands for the least concentration at which growth counts as inhibited. Higher therefore signals a need for much substance.

The compound `CC1(C)[C@@H](O)C[C@H](O)[C@]2(C)[C@H]3CC=C4[C@@H]5C[C@@](C)(C(=O)O)CC[C@]5(C)CC[C@@]4(C)[C@]3(C)CC[C@@H]12` came in with an MIC in assay [1] of 16 µg/mL (≈ 33.8 µM).
On the same count and under the same terms, next, `CC1(C)CC[C@H](O)[C@]2(C)[C@H]3CC=C4[C@@H]5C[C@@](C)(C(=O)O)CC[C@]5(C)CC[C@@]4(C)[C@]3(C)CC[C@@H]12`: over 250 µg/mL.
For `CC1(C)CC[C@]2(C(=O)O)CC[C@]3(C)C(=CC[C@@H]4[C@@]5(C)C[C@@H](O)[C@H](O)C(C)(C)[C@@H]5CC[C@]43C)[C@@H]2C1` [MASLINIC ACID], the MIC came out at 3.9 µg/mL (≈ 8.25 µM) in assay [2] and 0.9 µg/mL (≈ 1.9 µM) in assay [3].
On to `CC1(C)[C@@H](O)CC[C@]2(C)[C@H]3C(=O)C=C4[C@@H]5C[C@@](C)(C(=O)OCc6ccccc6)CC[C@]5(C)CC[C@@]4(C)[C@]3(C)CC[C@@H]12`, for which the minimum inhibitory concentration (MIC) in assay [4], in [5], in assay [6] and in assay [7] was over 50 µg/mL in each case. The result in [8], in assay [9] and in assay [10] was inactive.
Turning to `CC1(C)[C@H](O)[C@@H]2O[C@@H]2[C@]2(C)[C@H]3CC=C4[C@@H]5C[C@@](C)(C(=O)OCc6ccccc6)CC[C@]5(C)CC[C@@]4(C)[C@]3(C)CC[C@@H]12`, the MIC in assay [4], in assay [5], in [6] and in assay [7] was over 50 µg/mL throughout. Moreover, the result in assay [8], in assay [9] and in assay [10] was inactive.
